Measurements: ChEMBL document CHEMBL1131948, “Design, synthesis, and evaluation of azapeptides as substrates and inhibitors for human rhinovirus 3C protease” (Bioorg Med Chem Lett, 1999)
Calls of active or inactive are those of the source. No cut-off for these calls is given here. Where a SMILES comes first, the peptide text is derived from it. The star is where a group is joined. Boc = CC(C)(C)OC(=O)*; X1 = c1ccc(O*)cc1

Legend:
[1] = biological target: T1, Human rhinovirus A protease (Human rhinovirus sp.) (UniProt Q4U254); assay: Inhibitory activity against human rhinovirus 3C protease (HRV-14 3Cpro); Inactive
T1 sequence (whole entry): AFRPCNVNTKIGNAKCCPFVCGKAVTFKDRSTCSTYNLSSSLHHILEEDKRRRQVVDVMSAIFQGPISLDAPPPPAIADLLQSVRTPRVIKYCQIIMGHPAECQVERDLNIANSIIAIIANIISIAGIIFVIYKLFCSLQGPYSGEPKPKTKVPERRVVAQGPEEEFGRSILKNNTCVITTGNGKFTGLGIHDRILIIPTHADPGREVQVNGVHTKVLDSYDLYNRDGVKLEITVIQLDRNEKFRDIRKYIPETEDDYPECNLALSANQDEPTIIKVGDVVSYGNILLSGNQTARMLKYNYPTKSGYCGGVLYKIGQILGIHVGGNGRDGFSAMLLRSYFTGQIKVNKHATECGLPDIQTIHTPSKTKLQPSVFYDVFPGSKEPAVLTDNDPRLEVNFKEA
Outline: (§1)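 HRV-14 3C protease (0.75-3.3 µM) was preincubated with compound in 25 mM HEPES, 150 mM NaCl, 1 mM EDTA, pH 7.5, at 28-30 °C. Aliquots were taken periodically and diluted 13-fold into buffer containing 250 µM EALFQ-pNA, and absorbance was read at 405 nm. Activity is expressed relative to a no-inhibitor control, with the earliest point taken about 10-15 s after mixing.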

[2] = biological target: T1, Human rhinovirus A protease (Human rhinovirus sp.); assay: Inhibitory activity against human rhinovirus 3C protease (HRV-14 3Cpro) at a concentration of 100 uM; set-up: scale not given: the % may be the effect or the level left; outline: as §1
[3] = biological target: T1, Human rhinovirus A protease (Human rhinovirus sp.); assay: Inhibitory activity against human rhinovirus 3C protease (HRV-14 3Cpro) at a concentration of 150 uM after 15 min of incubation; set-up: scale not given: the % may be the effect or the level left; outline: as §1
[4] = biological target: T1, Human rhinovirus A protease (Human rhinovirus sp.); assay: Inhibitory activity against human rhinovirus 3C protease (HRV-14 3Cpro) at a concentration of 100 uM after 110 min of incubation; set-up: scale not given: the % may be the effect or the level left; outline: as §1
[5] = biological target: T1, Human rhinovirus A protease (Human rhinovirus sp.); assay: Inhibitory activity against human rhinovirus 3C protease (HRV-14 3Cpro) at a concentration of 150 uM after 75 min of incubation; set-up: scale not given: the % may be the effect or the level left; outline: as §1
[6] = biological target: T1, Human rhinovirus A protease (Human rhinovirus sp.); assay: Inhibitory activity against human rhinovirus 3C protease (HRV-14 3Cpro) at a concentration of 150 uM after 110 min of incubation; set-up: scale not given: the % may be the effect or the level left; outline: as §1
[7] = biological target: T1, Human rhinovirus A protease (Human rhinovirus sp.); assay: Inhibitory activity against human rhinovirus 3C protease (HRV-14 3Cpro) at a concentration of 50 uM after 15 min of incubation; set-up: scale not given: the % may be the effect or the level left; outline: as §1
[8] = biological target: T1, Human rhinovirus A protease (Human rhinovirus sp.); assay: Inhibitory activity against human rhinovirus 3C protease (HRV-14 3Cpro) at a concentration of 50 uM after 45 min of incubation; set-up: scale not given: the % may be the effect or the level left; outline: as §1
[9] = biological target: T1, Human rhinovirus A protease (Human rhinovirus sp.); assay: Inhibitory activity against human rhinovirus 3C protease (HRV-14 3Cpro) at a concentration of 50 uM; set-up: scale not given: the % may be the effect or the level left; outline: as §1
[10] = biological target: T1, Human rhinovirus A protease (Human rhinovirus sp.); assay: Inhibitory activity against human rhinovirus 3C protease (HRV-14 3Cpro) at a concentration of 150 uM after 90 min of incubation; set-up: scale not given: the % may be the effect or the level left; outline: as §1
[11] = biological target: T1, Human rhinovirus A protease (Human rhinovirus sp.); assay: Inhibitory activity against human rhinovirus 3C protease (HRV-14 3Cpro) at a concentration of 100 uM after 45 min of incubation; set-up: scale not given: the % may be the effect or the level left; outline: as §1
[12] = biological target: T1, Human rhinovirus A protease (Human rhinovirus sp.); assay: Inhibitory activity against human rhinovirus 3C protease (HRV-14 3Cpro) at a concentration of 150 uM after 30 min of incubation; set-up: scale not given: the % may be the effect or the level left; outline: as §1
[13] = biological target: T1, Human rhinovirus A protease (Human rhinovirus sp.); assay: Inhibitory activity against human rhinovirus 3C protease (HRV-14 3Cpro) at a concentration of 150 uM after 60 min of incubation; set-up: scale not given: the % may be the effect or the level left; outline: as §1
[14] = biological target: T1, Human rhinovirus A protease (Human rhinovirus sp.); assay: Inhibitory activity against human rhinovirus 3C protease (HRV-14 3Cpro) at a concentration of 100 uM after 75 min of incubation; set-up: scale not given: the % may be the effect or the level left; outline: as §1
[15] = biological target: T1, Human rhinovirus A protease (Human rhinovirus sp.); assay: Inhibitory activity against human rhinovirus 3C protease (HRV-14 3Cpro) at a concentration of 50 uM after 30 min of incubation; set-up: scale not given: the % may be the effect or the level left; outline: as §1
[16] = biological target: T1, Human rhinovirus A protease (Human rhinovirus sp.); assay: Inhibitory activity against human rhinovirus 3C protease (HRV-14 3Cpro) at a concentration of 150 uM; set-up: scale not given: the % may be the effect or the level left; outline: as §1
[17] = biological target: T1, Human rhinovirus A protease (Human rhinovirus sp.); assay: Inhibitory activity against human rhinovirus 3C protease (HRV-14 3Cpro) at a concentration of 100 uM after 60 min of incubation; set-up: scale not given: the % may be the effect or the level left; outline: as §1
[18] = biological target: T1, Human rhinovirus A protease (Human rhinovirus sp.); assay: Inhibitory activity against human rhinovirus 3C protease (HRV-14 3Cpro) at a concentration of 100 uM after 15 min of incubation; set-up: scale not given: the % may be the effect or the level left; outline: as §1
[19] = biological target: T1, Human rhinovirus A protease (Human rhinovirus sp.); assay: Inhibitory activity against human rhinovirus 3C protease (HRV-14 3Cpro) at a concentration of 100 uM after 30 min of incubation; set-up: scale not given: the % may be the effect or the level left; outline: as §1
[20] = biological target: T1, Human rhinovirus A protease (Human rhinovirus sp.); assay: Inhibitory activity against human rhinovirus 3C protease at a concentration of 150 uM (HRV-14 3Cpro); outline: as §1

CC(C)(C)OC(=O)N[C@@H](Cc1ccccc1)C(=O)NN(CCC(N)=O)C(=O)Oc1ccccc1
Activity [1]: inactive

CC(C)C[C@H](NC(=O)[C@@H](NC(=O)OC(C)(C)C)C(C)C)C(=O)N[C@@H](Cc1ccccc1)C(=O)NN(CCC(N)=O)C(=O)Oc1ccccc1
Activity [2]: 18%
Activity [3]: 10%
Activity [4]: 95%
Activity [5]: 45%
Activity [6]: 85%
Activity [7]: 40%
Activity [8]: 85%
Activity [9]: 23%
Activity [10]: 70%
Activity [11]: 62%
Activity [12]: 13%
Activity [13]: 20%
Activity [14]: 95%
Activity [15]: 75%
Activity [16]: 5%
Activity [17]: 90%
Activity [18]: 18%
Activity [19]: 28%

CC(C)C[C@H](NC(=O)[C@@H](NC(=O)OC(C)(C)C)C(C)C)C(=O)N[C@@H](Cc1ccccc1)C(=O)NCC(=O)Oc1ccccc1 (Boc-VLFG-X1)
k [20]: 0.009 min⁻¹

CC(C)C[C@H](NC(=O)[C@@H](NC(=O)OC(C)(C)C)C(C)C)C(=O)N[C@@H](Cc1ccccc1)C(=O)NN(CCC(N)=O)C(=O)OCc1ccccc1
Activity [1]: inactive

CC(C)C[C@H](NC(=O)[C@@H](NC(=O)OC(C)(C)C)C(C)C)C(=O)N[C@@H](Cc1ccccc1)C(=O)NN(CCC(N)=O)C(=O)OCC(Cl)(Cl)Cl
Activity [1]: inactive
